The source of these data is ChEMBL document CHEMBL1123636 (J Med Chem, 1987).

Experiment [1] relates to Mus musculus. In words: Analgesic potency (antinociceptive activity) (administered icv) at peak time of 20 min in male Swiss-Webster mice. Type of experiment: functional. The gist of the method: (§1)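 Intracerebroventricular dosing in male Swiss-Webster mice. Antinociception scored by the acetic acid writhing test at the peak time of analgesia, 10 or 20 min after injection depending on compound.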

Experiment [2] has as its target T1, Mu-type opioid receptor (Cavia porcellus, UniProt P97266). In words: Binding affinity of Opioid receptor mu 1 by the displacement of mu-selective [3H]DAGO from brain membrane preparations. The gist of the method: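 Competitive displacement of the μ-selective radioligand [3H]DAGO from brain membrane preparations ([…]). Affinity taken from ligand displacement.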

The species named for experiment [3] is Mus musculus. In words: Opioid agonist potencies was determined by mouse vas deferens (MVD). Type of experiment: functional.
For experiment [4], the species on record is Cavia porcellus. In words: Ke value for naloxone versus compound in the guinea pig ileum (GPI) in order to distinguish between mu- and delta-mediated effects. In kind it is functional. In outline:
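Electrically stimulated guinea pig ileum. Naloxone antagonism measured against each agonist and expressed as a Ke, used to tell μ- from δ- or κ-mediated effects.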

Experiment [5] is filed under the species Cavia porcellus. In words: Opioid agonist potencies was determined by electrically stimulated guinea pig ileum (GPI). Type of experiment: functional.
The test system of experiment [6] is Mus musculus. The experiment is described as follows: Analgesic potency (antinociceptive activity) (administered icv) at peak time of 10 min in male Swiss-Webster mice. Type of experiment: functional. In outline: as §1
Experiment [7] has as its target T1, Mu-type opioid receptor. In words: Binding affinity of Opioid receptor mu 1 mu 1 by the displacement of mu-selective [3H]DAGO from brain membrane preparations.

Where a SMILES comes first, the peptide text is derived from it. Side-chain parts run from the residue outwards. The star is where a group is joined. Oxymorphamine(6α) = CN1CC[C@]23c4c5ccc(O)c4O[C@H]2[C@@H](N*)CC[C@@]3(O)[C@H]1C5

T1 sequence (P97266 whole entry): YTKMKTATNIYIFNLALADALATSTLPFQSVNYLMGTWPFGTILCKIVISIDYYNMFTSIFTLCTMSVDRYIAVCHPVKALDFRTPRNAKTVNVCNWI

The Ki is the dissociation constant of the complex between target and ligand, obtained from inhibition or displacement. Read a low Ki as a stronger hold on the target. As usually defined, the IC50 is the concentration that inhibits the measured activity by half. In turn, `CC(=O)N[C@H]1CC[C@@]2(O)[C@H]3Cc4ccc(O)c5c4[C@@]2(CCN3C)[C@H]1O5` had an ED50 in experiment [1] of 5.4 nM. The molecule further gave a Ki in experiment [2] of 1.81 nM. In addition, the IC50 in experiment [3] worked out at 166 nM; in experiment [5], 136 nM. Besides, in experiment [4], the Ke is given as 0.88 nM.

In experiment [1], `CC(=O)NCC(=O)NCC(=O)N[C@H]1CC[C@@]2(O)[C@H]3Cc4ccc(O)c5c4[C@@]2(CCN3C)[C@H]1O5` showed an ED50 of 3.1 nM. Further, the Ki in experiment [2] stood at 5.48 nM. Also, the half-inhibitory concentration (IC50) in experiment [3] was 78 nM; in experiment [5], 82.3 nM. The same molecule showed a Ke in experiment [4] of 1.55 nM.

In turn, `CC(C)C[C@H](NC(=O)[C@H](Cc1ccccc1)NC(=O)CNC(=O)[C@H](CCC(=O)N[C@H]1CC[C@@]2(O)[C@H]3Cc4ccc(O)c5c4[C@@]2(CCN3C)[C@H]1O5)NC(=O)[C@@H](N)Cc1ccc(O)cc1)C(=O)O` (H-YE(Oxymorphamine(6α))GFL-OH) showed an ED50 in experiment [1] of 0.7 nM. Moreover, the inhibitory constant (Ki) in experiment [2] turned out to be 19.1 nM. For the same molecule, the IC50 in experiment [3] stood at 26.9 nM; in experiment [5], 7.5 nM. Also, the Ke in experiment [4] worked out at 1.02 nM.

As to `CC(C)C[C@H](NC(=O)[C@H](Cc1ccccc1)NC(=O)CNC(=O)[C@H](CCC(=O)NCC(=O)NCC(N)=O)NC(=O)[C@@H](N)Cc1ccc(O)cc1)C(=O)O` (H-YE([Gly-Gly-NH2])GFL-OH), the inhibition constant (Ki) in experiment [2] was 52.9 nM. Further, the IC50 in experiment [3] turned out to be 61.8 nM; in experiment [5] it was 597 nM. In experiment [6], this molecule had an ED50 of 60 nM. Also, in experiment [4], the Ke was 2.32 nM.

As for `CC(C)C[C@H](NC(=O)[C@H](Cc1ccccc1)NC(=O)CNC(=O)[C@H](CCC(=O)NCC(=O)NCC(=O)N[C@H]1CC[C@@]2(O)[C@H]3Cc4ccc(O)c5c4[C@@]2(CCN3C)[C@H]1O5)NC(=O)[C@@H](N)Cc1ccc(O)cc1)C(=O)O` (H-YE([Gly-Gly-Oxymorphamine(6α)])GFL-OH), the ED50 in experiment [1] is 5 nM. In experiment [2], this molecule gave a Ki of 11.1 nM. The IC50 in experiment [3] was 47.7 nM; in experiment [5], 57.2 nM. Also, the Ke in experiment [4] stood at 1.32 nM.

In experiment [4], `CC(C)C[C@H](NC(=O)[C@H](Cc1ccccc1)NC(=O)CNC(=O)CNC(=O)[C@@H](N)Cc1ccc(O)cc1)C(=O)O` [ENKEPHALIN] displayed a Ke of 1.53 nM.

In experiment [6], `CN1CC[C@]23c4c5ccc(O)c4O[C@H]2C(=O)CC[C@@]3(O)[C@H]1C5` [OXYMORPHONE] yielded an ED50 of 24 nM.

The molecule H-YQGFL-OH yielded a Ki in experiment [7] of 21.7 nM. Further, the IC50 in experiment [3] is 123 nM; in experiment [5] it was 210 nM. Moreover, in experiment [6], the ED50 is given as 84 nM. In addition, the Ke in experiment [4] turned out to be 1.63 nM.
